We go through 44 molecules from ChEMBL document CHEMBL4842315, “Discovery and mechanism of action studies of 4,6-diphenylpyrimidine-2-carbohydrazides as utrophin modulators for the treatment of Duchenne muscular dystrophy” (Eur J Med Chem, 2021).

Data set [1] in a line: Upregulation of utrophin gene expression in mouse myoblasts expressing LUmdx and firefly luciferase assessed as activation of utrophin promoter by cell-based reporter assay. It is filed as functional, tissue-based, Myoblast. The gist of the method:
(§1)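 Immortalised myoblasts derived from the LUmdx mouse carry a utrophin promoter–firefly luciferase reporter, and promoter activation is read as luciferase signal. During screening, hits were counterscreened for firefly luciferase assay interference.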

Data set [2] relates to Myoblast. The data set can be described thus: Upregulation of AhR gene expression in DMD disease mouse model myoblasts expressing H2K-mdx utrnA-firefly luciferase assessed as fold increase in AhR mRNA at 30 uM by qRT-PCR analysis relative to control. (In qPCR the cycle at which signal appears reflects the starting amount.)
The nature of data set [3]: Upregulation of utrophin gene expression in DMD disease mouse model myoblasts expressing H2K-mdx utrnA-firefly luciferase assessed as fold increase in utrophin mRNA at 3 uM by qRT-PCR analysis relative to control. It is filed as functional, Myoblast.
Data set [4] in a line: Apparent permeability of the compound across apical to basolateral side in human Caco-2 cells. The data set is classed as ADME, cell-based. The note with it: read-out: permeability. (Caco-2 cells form a polarised layer with tight junctions and transporters.)
The nature of data set [5]: Upregulation of utrophin gene expression in mouse myoblasts expressing LUmdx and firefly luciferase assessed as activation of utrophin promoter at 0.1 to 50 uM by cell-based reporter assay relative to control. It is filed as functional, Myoblast. The note with it: dose 0.1-50 µM. The gist of the method: as §1
Background: A reporter such as luciferase makes a cellular process visible.

For data set [6], the system named is Myoblast. The data set can be described thus: Upregulation of utrophin gene expression in DMD disease mouse model myoblasts expressing H2K-mdx utrnA-firefly luciferase assessed as activation of utrophin promoter by cell-based reporter assay. The data set is classed as functional, tissue-based.
Data set [7] in a line: Upregulation of utrophin gene expression in DMD disease mouse model myoblasts expressing H2K-mdx utrnA-firefly luciferase assessed as fold increase in utrophin mRNA at 30 uM by qRT-PCR analysis relative to control. The data set is classed as functional, Myoblast.
Setting [8] is: Mus musculus, Myoblast, read-out: EC50.

What is called EC50 is the concentration giving half of the maximal effect.

Molecules are shown by their SMILES. Active and inactive are the calls of the source. The calls are words filed in the database; no cut-off is given here.

For the molecule `NNC(=O)c1nc(-c2cccc(F)c2)cc(-c2cccc(F)c2)n1`, the EC50 in data set [1] (setting [8]) is greater than 10 µM.
Regarding `NNC(=O)c1nc(-c2ccccc2)cc(-c2ccc(Oc3ccccc3)cc2)n1`, the EC50 result in data set [1] (myoblast) was “Not Active”.
Consider `CCS(=O)(=O)c1ccc2oc(-c3ccc4ccccc4c3)nc2c1` [EZUTROMID], for which the “fold change (FC)” value in the data set on Myoblast [2] was “inactive”. In addition, the “fold change (FC)” value in data set [3] was determined as 1.7.
Regarding `COc1cc(-c2ccccc2)nc(C(=O)NN)n1`, in data set [1] (myoblast), the EC50 entry was “Not Active”.
On to `Cc1c(-c2ccccc2)nc(C(=O)NN)nc1-c1ccccc1`, for which, in data set [1] (myoblast), the EC50 result is listed as “Not Active”.
Consider `NNC(=O)c1nc(-c2ccccc2)nc(-c2ccccc2)n1`, for which, in data set [1] (setting [8]), the EC50 stood at 8.98 µM.
Still for that read-out and setting: to `C#CCOCCOc1ccc(-c2cc(-c3ccccc3)nc(C(=O)NN)n2)cc1` belongs 14.9 µM; to `CCCc1ccc(-c2cc(-c3ccccc3)nc(C(=O)NN)n2)cc1`, 4.54 µM.
Turning to `COc1ccccc1-c1cc(-c2ccccc2OC)nc(C(=O)NN)n1`, in data set [1] (myoblast), the EC50 result is recorded as “Not Active”.
Still for that read-out and setting: as for `NC(=O)c1nc(-c2ccccc2)cc(-c2ccccc2)n1`, the entry is “Not Active”.
The same measure, in the same setting: as for `NNC(=O)c1cc(-c2ccccc2)nc(-c2ccccc2)n1`, the entry is “Not Active”.
Still for that read-out and setting: to `Cc1cc(C)nc(C(=O)NN)n1` belongs “Not Active”; to `NNC(=O)c1nc(Oc2ccccc2)cc(-c2ccccc2)n1`, “Not Active”.
Consider `CCOc1ccc(-c2cc(-c3ccccc3)nc(C(=O)NN)n2)cc1`, for which, in data set [1] (setting [8]), the EC50 came out at 2.71 µM.
On the same count and under the same terms, as for `COc1cccc(-c2cc(-c3cccc(OC)c3)nc(C(=O)NN)n2)c1`, the figure is 9.22 µM.
For the molecule `NNC(=O)c1nc(-c2cccc(C(F)(F)F)c2)cc(-c2cccc(C(F)(F)F)c2)n1`, in data set [1] (myoblast), the EC50 entry is on record as “Not Active”.
On the same count and under the same terms, to `NNC(=O)c1nc(-c2ccccc2)cc(C2CCCCC2)n1` belongs “Not Active”; to `NNC(=O)c1ncccn1`, “Not Active”.
`NNC(=O)c1nc(-c2ccccc2)cc(-c2ccc(C3(C(F)(F)F)N=N3)cc2)n1`: in data set [1] (setting [8]), the EC50 worked out at 7.22 µM.
Same read-out and setting: to `C#CCOCCOc1ccc(-c2cc(-c3ccc(C4(C(F)(F)F)N=N4)cc3)nc(C(=O)NN)n2)cc1` belongs 20 µM.
In the case of `NNC(=O)c1cnc(-c2ccccc2)cc1-c1ccccc1`, the EC50 result in data set [1] (myoblast) was “Not Active”.
Take `COCc1ccc(-c2cc(-c3ccccc3)nc(C(=O)NN)n2)cc1`: the EC50 in data set [1] (setting [8]) is 4.65 µM.
As for `NNC(=O)Cc1nc(-c2ccccc2)cc(-c2ccccc2)n1`, the EC50 result in data set [1] (myoblast) is recorded as “Not Active”.
`O=C(NO)c1nc(-c2ccccc2)cc(-c2ccccc2)n1`: the EC50 result in data set [1] (myoblast) is reported as “Not Active”.
As for `NNc1nc(-c2ccccc2)cc(-c2ccccc2)n1`, the EC50 result in data set [1] (myoblast) was “Not Active”.
On the same count and under the same terms, to `NNC(=O)c1cc(-c2ccccc2)cc(-c2ccccc2)n1` belongs “Not Active”.
As for `COc1ccc(-c2cc(-c3ccc(OC)cc3)nc(C(=O)NN)n2)cc1`, the EC50 in data set [1] (setting [8]) is 7.14 µM.
On the same count and under the same terms, to `COc1ccc(-c2cc(-c3ccccc3)nc(C(=O)NN)n2)cc1` belongs 2.28 µM; to `CCCOc1ccc(-c2cc(-c3ccccc3)nc(C(=O)NN)n2)cc1`, 5.62 µM.
Still for that read-out and setting: to `NNC(=O)c1nc(-c2ccccc2)cc(-c2ccc(CO)cc2)n1` belongs 1.9 µM; to `NNC(=O)c1nc(-c2ccc(F)cc2)cc(-c2ccc(F)cc2)n1`, 12.8 µM.
Regarding `CC(=O)NCCOCCOc1ccc(-c2cc(-c3ccccc3)nc(C(=O)NN)n2)cc1`, the EC50 in data set [1] (setting [8]) turned out to be 12.7 µM.
The same measure, in the same setting: to `NNC(=O)c1nc(-c2ccc(C(F)(F)F)cc2)cc(-c2ccc(C(F)(F)F)cc2)n1` belongs greater than 10 µM; to `NNC(=O)c1nc(-c2ccccc2)cc(-c2ccc(O)cc2)n1`, 1.57 µM; to `NNC(=O)c1nc(-c2ccccc2F)cc(-c2ccccc2F)n1`, 11 µM.
On to `C#CCOCCOc1ccc(-c2nc(C(=O)NN)nc(-c3ccc(C4(C(F)(F)F)N=N4)cc3)c2C)cc1`, for which, in data set [1] (myoblast), the EC50 entry is listed as “Not Active”.
On to `O=C(O)c1nc(-c2ccccc2)cc(-c2ccccc2)n1`, for which, in data set [1] (myoblast), the EC50 entry is given as “Not Active”.
Still for that read-out and setting: as for `CCCCOc1ccc(-c2cc(-c3ccccc3)nc(C(=O)NN)n2)cc1`, the entry is “Not Active”.
On the same count and under the same terms, as for `NNC(=O)c1nc(-c2ccccc2)cc(-c2ccc(OCCOCc3ccccc3)cc2)n1`, the entry is “Not Active”.
As to `COCCOc1ccc(-c2cc(-c3ccccc3)nc(C(=O)NN)n2)cc1`, the EC50 in data set [1] (setting [8]) came out at 8.95 µM.
As for `NNC(=O)c1nc(-c2ccccc2)cc(-c2ccccc2)n1`, in data set [4], the Papp A→B turned out to be 30.7 ×10⁻⁶ cm/s. The “fold change (FC)” value is 2 in data set [5] and 1.6 in data set [7]. Further, the outcome with Myoblast [6] was inactive. In addition, the EC50 in data set [1] (setting [8]) was 20.5 µM.
On to `N/N=C/c1nc(-c2ccccc2)cc(-c2ccccc2)n1`, for which the EC50 result in data set [1] (myoblast) is given as “Not Active”.
In the case of `COC(=O)c1nc(-c2ccccc2)cc(-c2ccccc2)n1`, the EC50 entry in data set [1] (myoblast) is “Not Active”.
On the same count and under the same terms, to `NNC(=O)c1nc(-c2ccccc2C(F)(F)F)cc(-c2ccccc2C(F)(F)F)n1` belongs “Not Active”.
